This note sets out measurements from the array DNA melting data of Ke et al. (doi:10.1101/2024.01.08.574731).

Data set [1] can be described thus: folding enthalpy; higher = less favourable; fluorescence melt of hairpins on a sequencing array, two-state fit. To be noted: sodium 0.088 M. In a few lines:
(§1)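 In 50 mM Na-HEPES pH 8.0 containing 25 mM NaCl, hairpins from the library on a sequenced MiSeq flow cell were imaged for Cy3 fluorescence at 2.5 °C steps up to 60 °C, with Cy3 and quencher oligos annealed. After normalisation to pre-quench Cy3 and to control constructs, two-state fits with bootstrapping gave melting temperature and folding enthalpy. Four replicates were combined by inverse-variance weighting, and fitted temperatures were shifted up by 9.35 °C to match UV melts.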

A short description of data set [2]: melting temperature; fluorescence melt of hairpins on a sequencing array, two-state fit, raised by 9.35 °C to match UV melts. To be noted: sodium 0.088 M. In a few lines: as §1

With GACGGAGGAAACTCCGCC (.(((((....))))).), the folding enthalpy in data set [1] was -14.9 kcal/mol. Besides, the Tm in data set [2] was 48.2 °C.

On to GACGGCACGAAAGTGGTC (((..(((....)))))), for which the folding enthalpy in data set [1] was -14.6 kcal/mol. Also, the Tm in data set [2] worked out at 34.5 °C.

In the case of GACGGCCCGAAAGGGGTC (((..(((....)))))), in data set [1], the folding enthalpy is -8.8 kcal/mol. In data set [2], the Tm turned out to be 44.1 °C.

As for GACGGCCGAAAGGCGGTC (((.(((....))).))), the folding enthalpy in data set [1] is -25.1 kcal/mol. For the same sequence, the Tm in data set [2] was 67.9 °C.

In the case of GACGGCCGAAAGGCTGTC (((.(((....))).))), in data set [1], the folding enthalpy was -28.1 kcal/mol. Besides, the Tm in data set [2] was 68.8 °C.

On to GACGGCGAAAGCCAGGTC ((((((....)))..))), for which, in data set [1], the folding enthalpy is -16.5 kcal/mol. For the same sequence, the Tm in data set [2] turned out to be 46.6 °C.

As to GACGGCGAAAGCCCGGTC ((((((....)))..))), the folding enthalpy in data set [1] was -13.2 kcal/mol. The Tm in data set [2] was determined as 48.1 °C.

Turning to GACGGCGAAAGCCTGTC ((((((....))).))), the folding enthalpy in data set [1] was -15.6 kcal/mol. Also, the Tm in data set [2] turned out to be 58.6 °C.

GACGGCGAAAGCCTTGTC ((((((....)))..))): the folding enthalpy in data set [1] was -12.3 kcal/mol. The Tm in data set [2] amounted to 43.9 °C.

Regarding GACGGCGCGAAAGCGGTC (((..(((....)))))), in data set [1], the folding enthalpy is -9.91 kcal/mol. The Tm in data set [2] is 48.2 °C.

For the sequence GACGGCGGAAACACCGTC (((((.(....).))))), the folding enthalpy in data set [1] was -42.4 kcal/mol. The Tm in data set [2] turned out to be 54 °C.

For GACGGCGGAAACGCCATC ((.((((....)))).)), the folding enthalpy in data set [1] was -13.2 kcal/mol. Moreover, the Tm in data set [2] turned out to be 41.1 °C.

Turning to GACGGCGGAAACGCCGCC (.(((((....))))).), the folding enthalpy in data set [1] is -8.56 kcal/mol. The Tm in data set [2] was 54.9 °C.

Take GACGGGGCGAAAGCCGTC (((..(((....)))))): the folding enthalpy in data set [1] was -15.6 kcal/mol. For the same sequence, the Tm in data set [2] was determined as 55.2 °C.

Consider GACGGTGCGAAAGCAGTC (((..(((....)))))), for which the folding enthalpy in data set [1] was -16.9 kcal/mol. Further, the Tm in data set [2] is 39.9 °C.

As to GACGTAGGAAACTACGTC (((((((....))))))), the folding enthalpy in data set [1] was -44 kcal/mol. Besides, the Tm in data set [2] was found to be 63.3 °C.

Consider GACGTAGGAAACTGCGTC ((((.((....)).)))), for which, in data set [1], the folding enthalpy is -45.2 kcal/mol. In addition, the Tm in data set [2] is 51.5 °C.

Take GACGTCGGAAACGACACC (..((((....))))..): the folding enthalpy in data set [1] is -10.5 kcal/mol. Moreover, the Tm in data set [2] was found to be 29.3 °C.

For the sequence GACGTCGGAAACGACGCC (.(((((....))))).), in data set [1], the folding enthalpy is -11.6 kcal/mol. In addition, the Tm in data set [2] is 50.7 °C.

For GACGTGAAAACGTC (((((....))))), the folding enthalpy in data set [1] is -32.7 kcal/mol. In addition, the Tm in data set [2] is 61.8 °C.

As to GACGTGGAAACACGTC ((((((....)))))), the folding enthalpy in data set [1] is -33.4 kcal/mol. Moreover, the Tm in data set [2] was determined as 67.6 °C.

On to GACGTGGGAAACCACGCC (.(((((....))))).), for which the folding enthalpy in data set [1] was -14 kcal/mol. For the same sequence, the Tm in data set [2] was found to be 48.6 °C.

For the sequence GACGTTGGAAACAACGTC (((((((....))))))), the folding enthalpy in data set [1] was -39.1 kcal/mol. For the same sequence, the Tm in data set [2] is 68 °C.

Regarding GACGTTGGAAACAGCGTC ((((.((....)).)))), the folding enthalpy in data set [1] was -39.6 kcal/mol. Also, the Tm in data set [2] is 52.1 °C.

In the case of GACGTTGGAAACAGTGTC (((..((....))..))), in data set [1], the folding enthalpy is -14.1 kcal/mol. In addition, the Tm in data set [2] came out at 31.2 °C.

For the sequence GACTACACGAAAGTGGTC (((..(((....)))))), the folding enthalpy in data set [1] is -14.2 kcal/mol. For the same sequence, the Tm in data set [2] is 40 °C.

As to GACTACGAAAGTAAAGTC ((((((....)))..))), in data set [1], the folding enthalpy was -23.3 kcal/mol. Besides, the Tm in data set [2] worked out at 36.5 °C.

As to GACTACGAAAGTAAGGTC ((((((....)))..))), in data set [1], the folding enthalpy was -21.4 kcal/mol. Further, the Tm in data set [2] came out at 32.7 °C.

Turning to GACTACGAAAGTAGGTC ((((((....))).))), in data set [1], the folding enthalpy was -17.5 kcal/mol. Moreover, the Tm in data set [2] was determined as 48.7 °C.

On to GACTACGAAAGTAGTC ((((((....)))))), for which the folding enthalpy in data set [1] was -28.4 kcal/mol. Also, the Tm in data set [2] amounted to 66.5 °C.

GACTACGGAAACGTAGCC (.(((((....))))).): the folding enthalpy in data set [1] is -14.1 kcal/mol. Besides, the Tm in data set [2] stood at 44.5 °C.

As for GACTAGACGAAAGTCGTC (((..(((....)))))), the folding enthalpy in data set [1] was -13 kcal/mol. In data set [2], the Tm was 38.9 °C.

Turning to GACTAGGCGAAAGCCGTC (((..(((....)))))), the folding enthalpy in data set [1] was -8.71 kcal/mol. Also, the Tm in data set [2] was 50.4 °C.

With GACTAGGGAAACCTAGTC (((((((....))))))), the folding enthalpy in data set [1] is -42.5 kcal/mol. Besides, in data set [2], the Tm was 56.9 °C.

Turning to GACTATGGAAACATAGTC (((((((....))))))), the folding enthalpy in data set [1] is -46.8 kcal/mol. Also, the Tm in data set [2] turned out to be 54.5 °C.

Take GACTCCGAAAGGAAAGTC ((((((....)))..))): in data set [1], the folding enthalpy is -24.8 kcal/mol. For the same sequence, the Tm in data set [2] worked out at 44.4 °C.

As for GACTCCGAAAGGAAGGTC ((((((....)))..))), the folding enthalpy in data set [1] is -22.1 kcal/mol. Also, in data set [2], the Tm amounted to 38.3 °C.
